Test results as given in ChEMBL document CHEMBL4715714, “Design, synthesis and biological evaluation of thiosemicarbazones, hydrazinobenzothiazoles and arylhydrazones as anticancer agents with a potential to overcome multidrug resistance” (Eur J Med Chem, 2016).
The source made the active and inactive calls.

Experiments:
Type in all cases: functional, cell-based
MES-SA [1] = test: Cytotoxicity against human MES-SA cells assessed as inhibition of cell proliferation incubated for 72 hrs by MTT assay
How it was run: (§1)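 Cells were seeded (10000/well for A2780, 5000/well for MES-SA/Dx5 and KB-3-1/V1) and left to attach 12 h, then exposed to compound for 72 h. Medium was removed, and MTT (0.83 mg/mL) was added for 1 h at 37 °C. Cells were lysed in DMSO and absorbance read at 540 nm. Signal was corrected for unstained lysate background, normalized to untreated cells, and IC50 taken from a sigmoidal dose-response fit.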

MES-SA/Dx5 [2] = test: Cytotoxicity against human MES-SA/DX5 cells assessed as inhibition of cell proliferation incubated for 72 hrs by MTT assay; how it was run: as §1
MES-SA [3] = test: Cytotoxicity against human MES-SA cells assessed as inhibition of cell proliferation at <50 uM incubated for 72 hrs by MTT assay; conditions: dose microM <50, time 72.0 hrs; how it was run: as §1
MES-SA/Dx5 [4] = test: Cytotoxicity against human MES-SA/DX5 cells assessed as inhibition of cell proliferation at <50 uM incubated for 72 hrs by MTT assay; conditions: dose microM <50, time 72.0 hrs; how it was run: as §1
KB 3-1 [5] = test: Cytotoxicity against human KB-3-1 cells assessed as inhibition of cell proliferation incubated for 72 hrs by MTT assay; how it was run: as §1
KB-V1 [6] = test: Cytotoxicity against human KB-V1 cells assessed as inhibition of cell proliferation incubated for 72 hrs by MTT assay; how it was run: as §1
MES-SA [7] = test: Cytotoxicity against human MES-SA cells assessed as inhibition of cell proliferation at >=50 uM incubated for 72 hrs by MTT assay; conditions: dose microM >=50, time 72.0 hrs; how it was run: as §1
MES-SA/Dx5 [8] = test: Cytotoxicity against human MES-SA/DX5 cells assessed as inhibition of cell proliferation at >=50 uM incubated for 72 hrs by MTT assay; conditions: dose microM >=50, time 72.0 hrs; how it was run: as §1
KB 3-1 [9] = test: Cytotoxicity against human KB-3-1 cells assessed as inhibition of cell proliferation at >=50 uM incubated for 72 hrs by MTT assay; conditions: dose microM >=50, time 72.0 hrs; how it was run: as §1
KB-V1 [10] = test: Cytotoxicity against human KB-V1 cells assessed as inhibition of cell proliferation at >=50 uM incubated for 72 hrs by MTT assay; conditions: dose microM >=50, time 72.0 hrs; how it was run: as §1

COc1ccc(NC(=S)NNC(=S)Nc2ccc(OC)cc2)cc1
inactive: pIC50 (MES-SA [1]) | pIC50 (MES-SA/Dx5 [2]) | Activity (MES-SA [3]) | Activity (MES-SA/Dx5 [4])

COc1ccc(NC(=S)NNc2nc3ccccc3s2)cc1
inactive: pIC50 (MES-SA [1]) | pIC50 (MES-SA/Dx5 [2]) | pIC50 (KB 3-1 [5]) | pIC50 (KB-V1 [6]) | Activity (MES-SA [7]) | Activity (MES-SA/Dx5 [8]) | Activity (KB 3-1 [9]) | Activity (KB-V1 [10])
